Screening results from PubChem BioAssay.
MPTP block: mitochondrial permeability transition pore inhibitors, primary screen, biochemical, isolated mouse mitochondria, absorbance. 360,000 tested, 1.4% active. Ca2+ swelling absorbance, 30 min. inhibition, % at 10 µM;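 active means inhibition of 50% or more, scaled per plate between neutral and stimulator controls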;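 further: 0% = DMSO wells given calcium and 100% = 1 mM EGTA wells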
SKN-1 block: suppressors of acrylamide-induced Pgst-4::GFP reporter in worms, primary screen, SKN-1 inhibitor project, whole organism, uHTS, GFP/RFP fluorescence ratio, strain VP596; C. elegans VP596 Pgst-4::GFP/RFP ratio, 24 h; inhibition, % at 21.8 µM; 360,000 tested, 0.49% active;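 active means interference check ratio from 0.5 to 1.5 plus GFP to RFP signal ratio inhibition reaching or exceeding a fixed threshold, cut at about 30% in these data, passing the limit was not always enough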
MT1-MMP act inh: blockers of MT1-MMP proenzyme processing, primary screen, HT1080 RFP-PRO-GFP cells, GFP/RFP fluorescence; Matrix metalloproteinase-14 (Homo sapiens), P50281; GFP/RFP ratio fluorescence, overnight; percent of plate control window, DMSO zero; GFP/RFP ratio change, % at 20 µM; 360,000 tested, 0.061% active; AID 651647, 2012;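 active means GFP/RFP ratio change of at least 30% with cell ATP level not reduced by more than half and red fluorescence within 50% of control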
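Assay system: HT1080 RFP-PRO-GFP cells | Dosing: 20 µM single dose, 1% DMSO | Incubation: Cells overnight before dosing, compound overnight, 37 °C, 5% CO2 | Evaluation: GFP/RFP fluorescence ratio | Control set: DMSO-only wells and HT1080 RFP-L50D-GFP cell wells as references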
GRIN3A LBD mod: binders of NR3A ligand-binding domain, primary screen, biophysical, differential scanning fluorimetry, uHTS; NR3A LBD differential scanning fluorimetry, Tm shift; 0% = protein alone, 100% = glycine-bound protein; Tm shift relative to glycine control, % at 25 µM; 340,000 tested, 2.5% active; Glutamate receptor ionotropic, NMDA 3A (GRIN3A) ligand-binding domain;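 active means melting temperature shift of at least 10% of the positive control shift, at one fixed dose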
ADAM10 inh: human ADAM10 inhibitors, primary screen, biochemical, QFRET, HTS; Disintegrin and metalloproteinase domain-containing protein 10 (Homo sapiens), O14672; recombinant ADAM10, EDANS/DABCYL FRET peptide cleavage, 3 h; inhibition, % at 7 µM; 370,000 tested, 0.62% active; AID 720582, 2013;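 active means inhibition above a per-campaign cutoff equal to the mean of compounds falling between control-based bounds plus 3 SD, cut at about 20% in these data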;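 further: 0% = DMSO wells while the 100% control is not disclosed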
Target sequence (O14672 214-748 limits assumed): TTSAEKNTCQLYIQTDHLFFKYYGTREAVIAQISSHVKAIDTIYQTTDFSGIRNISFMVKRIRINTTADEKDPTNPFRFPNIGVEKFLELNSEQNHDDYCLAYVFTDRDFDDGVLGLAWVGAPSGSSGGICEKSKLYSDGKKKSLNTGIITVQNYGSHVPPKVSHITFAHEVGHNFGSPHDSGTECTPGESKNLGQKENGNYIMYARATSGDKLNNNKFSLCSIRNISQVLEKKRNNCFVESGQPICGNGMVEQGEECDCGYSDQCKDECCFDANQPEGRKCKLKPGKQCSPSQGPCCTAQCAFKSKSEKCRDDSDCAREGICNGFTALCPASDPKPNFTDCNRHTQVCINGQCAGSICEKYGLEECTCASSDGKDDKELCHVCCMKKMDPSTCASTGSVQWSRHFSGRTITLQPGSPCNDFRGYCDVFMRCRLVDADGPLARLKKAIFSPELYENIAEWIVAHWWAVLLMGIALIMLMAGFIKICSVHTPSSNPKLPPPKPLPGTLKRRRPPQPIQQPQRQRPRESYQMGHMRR
ADAM17 inh: ADAM17 inhibitors, primary screen, biochemical, QFRET. Disintegrin and metalloproteinase domain-containing protein 17 (Homo sapiens), P78536. recombinant ADAM17, EDANS/DABCYL FRET peptide cleavage. inhibition, % at 6.95 µM. 370,000 tested, 0.83% active;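 active means inhibition above the mean of compounds lying between control limits plus 3 SD, set per campaign, cut at about 8.5% in these data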;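 further: 0% = DMSO-only wells as the low control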
ADAM10 ctr: ADAM10 inhibitors, counter-screen for ADAM17 exosite inhibitor project, biochemical, FRET, human ADAM10 | shares compounds with ADAM17 inh | recombinant ADAM10, EDANS/DABCYL FRET peptide cleavage, 3 h | inhibition, % at 6.95 µM | 2,900 tested, 47% active | AID 743256, 2014;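 active means mean inhibition over the triplicate runs exceeds the activity threshold set in the earlier primary screen, cut at about 20% in these data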;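 further: 0% = DMSO wells and 100% = marimastat wells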
ADAM17 confirm: ADAM17 inhibitors, hit retest, confirmation, biochemical, QFRET peptide cleavage | shares compounds with ADAM17 inh | recombinant ADAM17, EDANS/DABCYL QFRET peptide cleavage | inhibition, % at 6.95 µM | 2,900 tested, 65% active;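 active means mean inhibition across replicates above the hit cutoff set in the primary screen, cut at about 8.5% in these data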;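 further: 0% = DMSO wells and 100% = marimastat wells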
Starred values were filed as active, the others as inactive; . = no result shown. Only some compounds are listed: those with a hit (about 4.7% of all), similar ones and a draw of the others.

SMILES | MPTP block | SKN-1 block | MT1-MMP act inh | GRIN3A LBD mod | ADAM10 inh | ADAM17 inh | ADAM10 ctr | ADAM17 confirm
[O-][N+]1=c2ccc(Nc3ccccc3)cc2=NC12CCCCC2 | 8 | -1 | -13 | -1 | 0 | 1 | . | .
c1ccc(-c2ccccc2OCCOCCN2CCNCC2)cc1 | 2 | 4 | -4 | 4 | 4 | -3 | . | .
Nc1nc2ccccc2n1S(=O)(=O)c1ccccc1 | 0 | -7 | 3 | . | -1 | 9.0* | 5 | 4
Nc1ccccc1Sc1ccc(C(=O)c2ccccc2C(=O)O)cc1[N+](=O)[O-] | 1 | 12 | -5 | 2 | 16 | 9.0* | 6 | 3
COc1ccccc1N1C(=O)CC(N2CCN(c3ccc([N+](=O)[O-])cc3)CC2)C1=O (configuration not stated) | 0 | -6 | 3 | 0 | -2 | 1 | . | .
Cc1cc(Cl)ccc1OCC(=O)N1CCCN(C(=O)COc2ccc(Cl)cc2C)CC1 | -13 | -6 | -1 | -7 | 14 | 9.5* | 26* | 14*
Cc1ccc(S(=O)(=O)N(C(=O)c2ccncc2)c2ccc(OC(=O)c3ccncc3)c3ccccc23)cc1 | 1 | 11 | 4 | 4 | 2 | 8.9* | 37* | 19*
Cc1cc(N/N=C/c2c[nH]c3ccccc23)c2ccccc2n1 | 2 | 1 | -1 | -2 | -91 | -33 | . | .
CC(C)N(CCNC(=O)COc1ccc2oc3c(c2c1)CCCC3)C(C)C | 0 | -12 | -1 | 1 | -5 | -4 | . | .
CCCCN1c2ccccc2N(CCCO)c2cc(C)nnc21 | -2 | 0 | -13 | 3 | 15 | 9.8* | -8 | 0
COC(=O)[C@@]12CCCCN1[C@H](c1ccc(SC3CCCCC3)c(OC)c1)[C@@H]1C(=O)N(C)C(=O)[C@@H]12 | -1 | 3 | -4 | -7 | 15 | 10* | 29* | 17*
CCOc1ccc(-c2nnc(-c3cccs3)o2)cc1OCC | 6 | 15 | 2 | 1 | -59 | -11 | . | .
CC(C)Nc1nc(NC(C)C)nc(N(C#N)CCOc2ccc(Cl)cc2Cl)n1 | 6 | -9 | -20 | -9 | 13 | 9.3* | 19 | 13*
O=C(CN(Cc1cccs1)C(=O)CNS(=O)(=O)c1ccc(F)cc1)NCC1CCCO1 (configuration not stated) | -1 | 5 | 2 | -2 | -4 | -4 | . | .
O=C(O)Cn1cnc2c(=S)nc[nH]c21 | 2 | 2 | 1 | -1 | -1 | -2 | . | .
COc1ccc(Cl)cc1NC(=O)c1nnn(CC(=O)Nc2ccc(C)c(C)c2)c1N | 3 | -1 | 3 | 14* | 8 | 11* | -6 | 2
